Reference: ChEMBL document CHEMBL1145104, “Discovery of a long-chain carbamoyl aminocarnitine derivative, a reversible carnitine palmitoyltransferase inhibitor with antiketotic and antidiabetic activity” (J Med Chem, 2003)

What was measured:
[1] = target: T1, Carnitine O-palmitoyltransferase 1, liver isoform (Rattus norvegicus, UniProt P32198); assay: Inhibition of [14C]palmitoyl-CoA and carnitine binding to carnitine palmitoyltransferase I from rat liver mitochondria
T1 sequence (P32198 whole entry): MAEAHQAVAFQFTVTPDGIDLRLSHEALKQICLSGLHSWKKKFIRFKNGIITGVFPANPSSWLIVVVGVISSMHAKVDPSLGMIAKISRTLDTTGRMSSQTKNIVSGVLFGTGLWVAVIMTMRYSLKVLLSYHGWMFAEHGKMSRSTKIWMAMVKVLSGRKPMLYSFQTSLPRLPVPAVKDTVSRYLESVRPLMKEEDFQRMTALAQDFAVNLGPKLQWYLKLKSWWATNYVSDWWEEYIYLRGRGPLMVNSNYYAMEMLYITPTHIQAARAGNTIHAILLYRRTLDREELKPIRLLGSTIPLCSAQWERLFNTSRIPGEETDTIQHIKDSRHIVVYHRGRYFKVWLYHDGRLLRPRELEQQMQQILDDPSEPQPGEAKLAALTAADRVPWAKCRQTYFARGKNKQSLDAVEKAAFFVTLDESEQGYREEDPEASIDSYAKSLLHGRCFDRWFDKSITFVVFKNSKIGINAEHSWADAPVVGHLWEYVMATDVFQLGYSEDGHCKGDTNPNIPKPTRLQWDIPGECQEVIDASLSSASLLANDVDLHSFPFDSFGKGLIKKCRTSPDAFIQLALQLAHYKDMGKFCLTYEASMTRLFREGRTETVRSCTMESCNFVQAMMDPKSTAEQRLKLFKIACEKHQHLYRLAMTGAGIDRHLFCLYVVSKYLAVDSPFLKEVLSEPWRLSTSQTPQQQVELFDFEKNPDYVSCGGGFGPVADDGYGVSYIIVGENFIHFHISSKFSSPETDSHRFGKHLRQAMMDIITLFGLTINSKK
Summary of the method: (§1)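 Intact mitochondria freshly isolated from the livers of fed male Sprague-Dawley rats, suspended in buffer with 225 mM sucrose. Assay medium at pH 7.5 with [14C]palmitoyl-CoA and L-carnitine, and inhibitor at 0–3 mM. Run 1 min at 37 °C; radiolabelled palmitoylcarnitine formation was measured. IC50 was taken from the inhibition curve; mean of two determinations in triplicate.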

[2] = target: T2, Carnitine O-palmitoyltransferase 1, muscle isoform (Rattus norvegicus, UniProt Q63704); assay: In vitro inhibition of [14C]palmitoyl-CoA and carnitine binding to carnitine palmitoyltransferase I of rat heart mitochondria
T2 sequence (Q63704 whole entry): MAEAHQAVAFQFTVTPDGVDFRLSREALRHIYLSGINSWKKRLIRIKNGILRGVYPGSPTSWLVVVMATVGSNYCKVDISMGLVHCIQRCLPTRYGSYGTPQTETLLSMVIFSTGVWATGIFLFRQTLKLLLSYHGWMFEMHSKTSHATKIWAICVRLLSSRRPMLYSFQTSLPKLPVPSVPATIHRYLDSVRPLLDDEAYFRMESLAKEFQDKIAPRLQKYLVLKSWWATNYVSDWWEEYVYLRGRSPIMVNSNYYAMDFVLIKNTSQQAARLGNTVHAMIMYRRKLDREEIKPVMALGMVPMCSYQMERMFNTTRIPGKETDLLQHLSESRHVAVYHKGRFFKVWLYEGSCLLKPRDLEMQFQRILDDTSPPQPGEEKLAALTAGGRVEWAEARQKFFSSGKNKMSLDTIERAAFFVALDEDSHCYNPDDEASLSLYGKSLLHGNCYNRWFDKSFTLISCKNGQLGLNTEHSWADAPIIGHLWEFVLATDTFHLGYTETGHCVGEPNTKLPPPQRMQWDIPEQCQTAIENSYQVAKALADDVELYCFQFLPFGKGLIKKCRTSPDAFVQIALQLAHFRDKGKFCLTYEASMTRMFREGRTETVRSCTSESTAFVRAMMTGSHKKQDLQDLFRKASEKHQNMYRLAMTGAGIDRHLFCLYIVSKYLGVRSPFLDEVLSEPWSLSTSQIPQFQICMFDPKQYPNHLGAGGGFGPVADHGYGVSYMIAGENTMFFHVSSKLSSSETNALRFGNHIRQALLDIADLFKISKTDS
Summary of the method: as §1, with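 “hearts” for “livers”, “75” for “225”, “[14C]palmitoyl incorporated into carnitine” for “radiolabelled palmitoylcarnitine formation”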

Mus musculus [3] = assay: Percent decrease in the liver glycogen level of mice treated with 50 mg/kg of compound orally for 45 days; assay type: functional; details: route oral
Summary of the method: (§2)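 Male C57BL/KsJ-db/db mice, 8 weeks old, n=8 per group. Dosed orally at 50 mg/kg or an equimolar dose, twice daily for 45 days; controls got 0.5% carboxymethylcellulose vehicle at 10 mL/kg. Sampled 9 h after the last dose, after a 9 h fast. Percent change was calculated against untreated db/db controls.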

Rattus norvegicus [4] = organism: Rattus norvegicus; assay: Percent decrease of oleoylcarnitine levels in isolated rat hepatocytes at 3 mM compound concentration; No variation
Rattus norvegicus [5] = organism: Rattus norvegicus; assay: Effective dose of compound that reduces serum beta-hydroxybutyrate levels in rats
[6] = target: T1, Carnitine O-palmitoyltransferase 1, liver isoform; assay: Inhibition of rat liver carnitine palmitoyltransferase I; details: read-out: Ki app; summary of the method: as §1
Mus musculus [7] = assay: Percent decrease in the serum fructosamine level of mice treated with 50 mg/kg of compound orally for 45 days; assay type: functional; details: route oral; summary of the method: as §2
Mus musculus [8] = assay: Percent decrease in the serum glucose level of mice treated with 50 mg/kg of compound orally for 45 days; assay type: functional; details: route oral
Summary of the method: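 Oral dosing of male C57BL/KsJ-db/db mice (8 weeks old, n=8) at 50 mg/kg or an equimolar dose, twice daily for 45 days; vehicle was 0.5% carboxymethylcellulose. Serum was collected 9 h after the last dose, after a 9 h fast. Glucose was measured with an autoanalyzer kit; percent reduction was calculated against untreated db/db controls; Student's t test.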

Mus musculus [9] = assay: Percent increase in the liver triglycerides content of mice treated with 50 mg/kg of compound orally for 45 days; details: route oral
Mus musculus [10] = assay: Level of fructosamine in […] mice serum after treating with 50 mg/kg of compound orally for 45 days (originally-4.80+/-0.17 mmol/L); assay type: functional; details: route oral
Mus musculus [11] = assay: Percent increase of free fatty acids level in serum of mice treated with 50 mg/kg of compound orally for 45 days; details: route oral
Mus musculus [12] = assay: Level of glucose in […] mice serum after treating with 50 mg/kg of compound orally for 45 days (originally-673.9+/-44.09 mg/dL); assay type: functional; details: route oral

Compound	IC50 [1] [µM]	IC50 [2] [µM]	further results
CCCCCCCNC(=O)N[C@@H](CC(=O)[O-])C[N+](C)(C)C	43.6	> 300	
CCCCCCCCCCCCNC(=O)N[C@@H](CC(=O)[O-])C[N+](C)(C)C	1.8	> 120	
CCCCCCCCOC(=O)N[C@H](CC(=O)[O-])C[N+](C)(C)C	> 300	> 300	
CCCCCCCCCCCCCCNC(=O)N[C@@H](CC(=O)[O-])C[N+](C)(C)C	1.1	43.4	Decrease (Mus musculus [3]): -25%; Decrease (Rattus norvegicus [4]): No variation; ED50 (Rattus norvegicus [5]): 14.5 mg/kg; Ki [6]: 0.36 µM; Decrease (Mus musculus [7]): -30%; Decrease (Mus musculus [8]): -25%; Increase (Mus musculus [9]): 38%; Level in serum (Mus musculus [10]): 3.37 mM l-1; Increase (Mus musculus [11]): 20%; Level in serum (Mus musculus [12]): 202.6 mg/dL
CCCCCCCCCNC(=O)N[C@H](CC(=O)[O-])C[N+](C)(C)C	> 300	> 300	

Further lines, with some results ahead:

IC50 [1] [µM]	IC50 [2] [µM]	Compound	further results
0.7	3.4	CCCCCCCCCCCCS(=O)(=O)N[C@@H](CC(=O)[O-])C[N+](C)(C)C	
58.8	167	CCCCCCCCCCCCCCNC(=O)N[C@H](CC(=O)[O-])C[N+](C)(C)C [TEGLICAR]	
	118	CCCCCCCCCCCNC(=O)N[C@@H](CC(=O)[O-])C[N+](C)(C)C	
9.5	80.1	CCCCCCCCOC(=O)N[C@@H](CC(=O)[O-])C[N+](C)(C)C	
31.3	46.2	CCCCCCCCCNC(=O)N[C@@H](CC(=O)[O-])C[N+](C)(C)C	
6	> 10	CCCCCCCCCCCCS(=O)(=O)N[C@H](CC(=O)[O-])C[N+](C)(C)C	
